The results in this text go back to ChEMBL document CHEMBL5661972, “In vitro biological activity of a novel small-molecule inhibitor of polo-like kinase 1” (Mol Cancer Ther, 2007).

The IC50 is the midpoint of a concentration-inhibition curve.

A short description of data set [1]: Selectivity ratio of IC50 for cytotoxicity against human HDF cells to IC50 for antiproliferative activity against human NCI-H460 cells. The format is toxicity, cell-based. As to conditions: HDF cells versus NCI-H460 cells, read-out: Ratio IC50. Summed up: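 HDF (5,000/well) and H460 (2,000/well) cells exposed 3 days to 3-fold dilutions (30–0.00152 μmol/L) in medium with 5% FBS, gentamicin and 0.3% DMSO (low-glucose DMEM for HDF, RPMI 1640 for H460); vehicle controls growing logarithmically. IC50 from each line gives the HDF/H460 ratio.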

The test system of data set [2] is NHDF. Nature of the data set: Induction of cell cycle arrest in human HDF cells assessed as accumulation of cells at Sub-2N phase at 1 micromol/L incubated for 48 hrs by propidium iodide staining based flow cytometry analysis (reference value: 0.5 %). As to conditions: 1 µM, dose 1 µmol/L. The format is toxicity. Summed up: (§1)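 Cells seeded in six-well plates at densities that keep them in log growth (HDF 120,000, 60,000 or 30,000; H460 100,000, 50,000 or 25,000 per well for 24, 48 or 72 h). Treated with 1 or 3 μmol/L. Floating and adherent cells collected, ethanol-fixed, permeabilized with Triton X-100 and stained with propidium iodide. DNA content read by flow cytometry as % singlet cells.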
In general terms: Flow cytometry measures light scatter and fluorescence of single cells or particles in a stream.

For data set [3], the system named is NCI-H460. Description: Induction of cell cycle arrest in human NCI-H460 cells assessed as accumulation of cells at G1 phase at 3 micromol/L incubated for 24 hrs by propidium iodide staining based flow cytometry analysis (reference value: 45.5 %). The format is functional. The settings on record: dose 3 µmol/L, at 3 µM. Summed up:
as §1

For a further data set, the target named is T1, Aurora kinase A (Homo sapiens, UniProt O14965).
T1 sequence (O14965 whole entry): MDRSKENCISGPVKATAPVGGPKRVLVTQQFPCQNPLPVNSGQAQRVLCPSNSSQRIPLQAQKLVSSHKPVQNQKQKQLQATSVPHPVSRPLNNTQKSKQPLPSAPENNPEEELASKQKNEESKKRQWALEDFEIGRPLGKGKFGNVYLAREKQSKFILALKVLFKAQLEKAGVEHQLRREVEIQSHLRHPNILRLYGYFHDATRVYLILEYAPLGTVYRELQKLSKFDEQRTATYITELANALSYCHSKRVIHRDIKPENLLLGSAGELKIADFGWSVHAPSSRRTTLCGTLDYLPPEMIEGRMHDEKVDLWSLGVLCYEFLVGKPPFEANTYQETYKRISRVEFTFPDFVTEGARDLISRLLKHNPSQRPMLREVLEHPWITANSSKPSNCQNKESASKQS
Nature of the data set: Inhibition of Aurora A (unknown origin).

Data set [4] has as its system NHDF. Description: Induction of cell cycle arrest in human HDF cells assessed as accumulation of cells at S phase at 1 micromol/L incubated for 72 hrs by propidium iodide staining based flow cytometry analysis (reference value: 3.6 %). It is filed as toxicity. The settings on record: 1 µM, dose 1 µmol/L. Summed up:
as §1

In data set [5] the test system is NHDF. Nature of the data set: Induction of cell cycle arrest in human HDF cells assessed as accumulation of cells at Sub-2N phase at 1 micromol/L incubated for 24 hrs by propidium iodide staining based flow cytometry analysis (reference value: 0.2 %). It is filed as toxicity. As to conditions: 1 µM, dose 1 µmol/L. Summed up:
as §1

Data set [6] has as its system NCI-H460. Nature of the data set: Induction of cell cycle arrest in human NCI-H460 cells assessed as accumulation of cells at Sub-2N phase at 1 micromol/L incubated for 72 hrs by propidium iodide staining based flow cytometry analysis (reference value: 2.1 %). The format is functional. The settings on record: dose 1 µmol/L, at 1 µM.
Data set [7] relates to NHDF. Nature of the data set: Induction of cell cycle arrest in human HDF cells assessed as accumulation of cells at >4N phase at 1 micromol/L incubated for 72 hrs by propidium iodide staining based flow cytometry analysis (reference value: 1.4 %). The settings on record: 1 µM, dose 1 µmol/L. It is filed as toxicity. Summed up: as §1
Data set [8] deals with NHDF. Description: Induction of cell cycle arrest in human HDF cells assessed as accumulation of cells at G1 phase at 1 micromol/L incubated for 24 hrs by propidium iodide staining based flow cytometry analysis (reference value: 57.0 %). It is filed as toxicity. As to conditions: 1 µM, dose 1 µmol/L. Summed up: as §1
In data set [9] the test system is NHDF. Nature of the data set: Induction of cell cycle arrest in human HDF cells assessed as accumulation of cells at G1 phase at 3 micromol/L incubated for 72 hrs by propidium iodide staining based flow cytometry analysis (reference value: 85.6 %). The format is toxicity. As to conditions: 3 µM, dose 3 µmol/L. Summed up:
as §1

A further data set relates to BT-474. Nature of the data set: Antiproliferative activity against human BT-474 cells assessed as inhibition of cell growth. The format is functional, cell-based.
Data set [10] has as its system NCI-H460. Description: Induction of cell cycle arrest in human NCI-H460 cells assessed as accumulation of cells at Sub-2N phase at 1 micromol/L incubated for 48 hrs by propidium iodide staining based flow cytometry analysis (reference value: 2.5 %). As to conditions: dose 1 µmol/L, at 1 µM. It is filed as functional.
In data set [11] the target is Serine/threonine-protein kinase PLK1 (Homo sapiens, UniProt P53350). Description: Inhibition of human PLK1 expressed in baculovirus infected in Trichoplusia ni cells using Biotin-Ahx-SFNDTLDFD as substrate in presence of ATP by TopCount scintillation proximity assay. Further details: species or system Trichoplusia ni cell. Summed up: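 Baculovirus-expressed PLK1 kinase domain (2 nmol/L) in 25 mmol/L HEPES pH 7.2, 15 mmol/L MgCl2, 1 μmol/L ATP plus [γ-33P]ATP, 1 μmol/L biotinylated peptide substrate, BSA and DTT; 1–1.5 h at 22°C. Stopped with EDTA/streptavidin SPA beads. Signal above EDTA background converted to percent inhibition versus DMSO-only wells.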
Serine/threonine-protein kinase PLK1, sequence (P53350 whole entry, the tested form may be a part): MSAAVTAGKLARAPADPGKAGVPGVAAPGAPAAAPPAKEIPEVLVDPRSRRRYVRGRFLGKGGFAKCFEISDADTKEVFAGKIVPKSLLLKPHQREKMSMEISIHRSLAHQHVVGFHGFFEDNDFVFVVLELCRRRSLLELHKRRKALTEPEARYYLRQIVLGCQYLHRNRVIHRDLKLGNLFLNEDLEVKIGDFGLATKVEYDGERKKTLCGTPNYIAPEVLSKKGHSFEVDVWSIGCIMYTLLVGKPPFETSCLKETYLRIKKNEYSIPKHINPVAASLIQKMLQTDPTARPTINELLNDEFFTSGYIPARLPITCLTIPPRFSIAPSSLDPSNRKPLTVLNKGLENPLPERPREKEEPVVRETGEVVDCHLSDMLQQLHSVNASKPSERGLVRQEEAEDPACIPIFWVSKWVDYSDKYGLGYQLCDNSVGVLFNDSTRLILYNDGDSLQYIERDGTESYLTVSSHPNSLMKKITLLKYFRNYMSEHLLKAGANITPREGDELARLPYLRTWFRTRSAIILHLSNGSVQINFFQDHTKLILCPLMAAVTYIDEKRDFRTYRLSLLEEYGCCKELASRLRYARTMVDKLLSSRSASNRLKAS

Data set [12] in a line: Selectivity ratio of IC50 for cytotoxicity against human HDF cells to IC50 for antiproliferative activity against human HCT-116 cells. As to conditions: HDF cells versus HCT-116 cells. It is filed as toxicity, cell-based.
The test system of data set [13] is NHDF. Description: Induction of cell cycle arrest in human HDF cells assessed as accumulation of cells at G1 phase at 3 micromol/L incubated for 48 hrs by propidium iodide staining based flow cytometry analysis (reference value: 72.8 %). It is filed as toxicity. The settings on record: 3 µM, dose 3 µmol/L. Summed up: as §1
Data set [14] relates to NHDF. Description: Induction of cell cycle arrest in human HDF cells assessed as accumulation of cells at G2-M phase at 3 micromol/L incubated for 48 hrs by propidium iodide staining based flow cytometry analysis (reference value: 14.3 %). The format is toxicity. The settings on record: 3 µM, dose 3 µmol/L. Summed up:
as §1

For data set [15], the system named is NCI-H460. Nature of the data set: Induction of cell cycle arrest in human NCI-H460 cells assessed as accumulation of cells at G1 phase at 1 micromol/L incubated for 24 hrs by propidium iodide staining based flow cytometry analysis (reference value: 45.5 %). It is filed as functional. As to conditions: dose 1 µmol/L, at 1 µM. Summed up:
as §1

For data set [16], the system named is NHDF. Description: Induction of cell cycle arrest in human HDF cells assessed as accumulation of cells at S phase at 3 micromol/L incubated for 48 hrs by propidium iodide staining based flow cytometry analysis (reference value: 4.7 %). It is filed as toxicity. The settings on record: 3 µM, dose 3 µmol/L. Summed up: as §1
For data set [17], the system named is NCI-H460. Description: Induction of cell cycle arrest in human NCI-H460 cells assessed as accumulation of cells at S phase at 3 micromol/L incubated for 24 hrs by propidium iodide staining based flow cytometry analysis (reference value: 23.2 %). It is filed as functional. As to conditions: dose 3 µmol/L, at 3 µM.
The test system of data set [18] is NCI-H460. Nature of the data set: Induction of cell cycle arrest in human NCI-H460 cells assessed as accumulation of cells at >4N phase at 1 micromol/L incubated for 48 hrs by propidium iodide staining based flow cytometry analysis (reference value: 0.9 %). The settings on record: dose 1 µmol/L, at 1 µM. The format is functional. Summed up:
as §1

Data set [19] has as its system NCI-H460. Description: Induction of cell cycle arrest in human NCI-H460 cells assessed as accumulation of cells at Sub-2N phase at 3 micromol/L incubated for 24 hrs by propidium iodide staining based flow cytometry analysis (reference value: 4.0 %). The format is functional. The settings on record: dose 3 µmol/L, at 3 µM.
In data set [20] the test system is NHDF. Nature of the data set: Induction of cell cycle arrest in human HDF cells assessed as accumulation of cells at Sub-2N phase at 3 micromol/L incubated for 48 hrs by propidium iodide staining based flow cytometry analysis (reference value: 0.5 %). It is filed as toxicity. The settings on record: 3 µM, dose 3 µmol/L. Summed up: as §1
The test system of data set [21] is NHDF. Nature of the data set: Induction of cell cycle arrest in human HDF cells assessed as accumulation of cells at G2-M phase at 1 micromol/L incubated for 72 hrs by propidium iodide staining based flow cytometry analysis (reference value: 8.2 %). The format is toxicity. As to conditions: 1 µM, dose 1 µmol/L. Summed up:
as §1

A value given as a limit tells only on which side of the number the result lay.

On to `COc1cc2ncn(-c3cc(OCc4ccccc4C(F)(F)F)c(C(N)=O)s3)c2cc1OC` [GW843682X], for which the selectivity ratio is more than 10 in data set [1] and 8.8 in [12]. Also, the Activity in the data set with NHDF [2] is 0.9%; in the data set on NCI-H460 [3], 7.8%; in the data set with NHDF [4], 6.7%; in the data set with NHDF [5], 0.3%; in the data set with NCI-H460 [6], 16%; in the data set on NHDF [7] it was 3.5%. In addition, the Activity with NHDF [8] amounted to 54.2%; with NHDF [9], 5.6%; with NCI-H460 [10], 14.4%; in the data set on NHDF [13], 11.3%; in the data set on NHDF [14], 61.2%; with NCI-H460 [15], 27.3%. The Activity with NHDF [16] was found to be 5.9%; with NCI-H460 [17] it was 8.4%; with NCI-H460 [18] it was 29%; with NCI-H460 [19] it was 24.1%; with NHDF [20], 2.3%; with NHDF [21], 21.6%. Further, the 50% inhibitory concentration (IC50) against Aurora kinase A was determined as 4800 nM; in the data set with BT-474, 570 nM; in [11], 2.2 nM.
